This note sets out measurements from the RNAGym collection of RNA variant scans (doi:10.1126/science.aae0568).

B1: tRNA (parent)
chain: GUUCCGUUGGCGUAAUGGUAACGCGUCUCCCUCCUAAGGAGAAGACUGCGGGUUCGAGUCCCGUACGGAACG

This sample holds only a part of the variants without activity.

This data set covers variants of B1. Put plainly: yeast fitness relative to wild type (ratio to wild type); higher = fitter; tRNA-Arg(CCU), competitive growth, 37 C, YPD. In short, it runs like this: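 Genotype frequency changes were the basis for Darwinian fitness relative to wild type. The frequencies came from 100-nucleotide paired-end sequencing of gene amplicons from the start population and each end population of pooled yeast strains with tRNA-Arg(CCU) gene variants at the native locus. Competition ran in YPD at 37°C for 24 hours in six replicates, genotypes needed ≥ 100 starting reads, and estimates < 0.5 were set to 0.5.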
For the variant G18C A21G C66A, the yeast fitness was no more than 0.5.
For the variant G18C C30G A65C, the yeast fitness came out at 0.541.
Take G18C A40C C61U: the yeast fitness is no more than 0.5.
Regarding U19A C27G C31U A70G, the yeast fitness is no more than 0.5.
As for U19A C24U G38A U54C A69C, the yeast fitness is no more than 0.5.
Take U19A C24G G52C U64G: the yeast fitness was determined as 0.535.
G18C C55U G67C: the yeast fitness stood at 0.565.
For the variant G18C C22U C34G A43U, the yeast fitness was no more than 0.5.
For the variant U19A C24U G38A U54C C66A, the yeast fitness amounted to 0.511.
Regarding G18C C29U C34U G58C, the yeast fitness was no more than 0.5.
As for G18C C49A C61G, the yeast fitness stood at 0.694.
As for U19A C31A A37G C49U, the yeast fitness is no more than 0.5.
For G18C U47C G51A the value was no more than 0.5.
The figure for U19A C22G A42G U54A G67A is no more than 0.5; for G18C U59C it is 0.559.
U19A A65C C66G: the yeast fitness is no more than 0.5.
For G18C C31U A43U the value was 0.588; for G18C G23A G25C A37G A43C A65C, no more than 0.5; for U19A C24U U64C, 0.689.
With G18C A37U G48C C49A, the yeast fitness is no more than 0.5.
G18C U26A C55G: the yeast fitness was no more than 0.5.
For U19A C27U U28C C55U the value was no more than 0.5; for U19A A43U C46G, 0.658; for G18C A42C U54A, no more than 0.5.
Take G18U U26A U47C: the yeast fitness is no more than 0.5.
Consider U19A C30A A43G, for which the yeast fitness is no more than 0.5.
The figure for G18C C27G is 0.61.
G18C C27U: the yeast fitness was determined as 0.71.
Regarding G18C C27A, the yeast fitness turned out to be 0.555.
For G18C C31A the value was 0.634; for G18C C30U A42G C55A, 0.533; for G18C A57G U59A C62U, no more than 0.5.
As to U19A A37U C55G, the yeast fitness is 0.593.
Take G18A U26G G50C C62A G63C: the yeast fitness was no more than 0.5.
For U19A A45C the value was 0.726; for U19A C33U A36U C60U, no more than 0.5; for U19A C29A U32A U54C C55G C60G, no more than 0.5.
For G18C, the yeast fitness is 0.659.
The figure for G18U is 0.844.
Regarding G18A U32A G44A A65C, the yeast fitness is no more than 0.5.
In the case of G18C C22G G39A, the yeast fitness was no more than 0.5.
With G18C G25C U28G A42G C49U A57U, the yeast fitness was 0.557.
In the case of G18C A36U A70U, the yeast fitness is no more than 0.5.
For G18C A43C G52A the value was 0.502; for U19A A43U C55G, 0.55; for G18A U53A C62G, no more than 0.5.
For G18C A37C the value was 0.641.
The figure for G18C A37G is 0.577; for G18U A36C G67C it is no more than 0.5; for U19A C31U U53A it is no more than 0.5.
As to U19A A45U U54G, the yeast fitness is 0.631.
On to G18C A43U, for which the yeast fitness came out at 0.674.
For G18A U53G the value was no more than 0.5.
For G18C C22U U26G C30G C55G C66A, the yeast fitness was no more than 0.5.
In the case of G18C U19G C27U A43U G67U, the yeast fitness was no more than 0.5.
Consider G18C C27G U28C U47C U59A A65G, for which the yeast fitness stood at 0.61.
The figure for G18C A45C is 0.695; for G18C C22G it is 0.682.
With G18C C22U, the yeast fitness was found to be 0.558.
For G18C U19A U28G A40C C62G C66G the value was no more than 0.5.
For the variant G18C C60G A70C, the yeast fitness is no more than 0.5.
On to G18C C31G A42G, for which the yeast fitness worked out at 0.505.
On to G18C G56A, for which the yeast fitness was found to be 0.739.
For G18C G56C, the yeast fitness stood at 0.524.
Turning to G18C C33A, the yeast fitness came to 0.592.
On to U19A A20U U35C, for which the yeast fitness came out at 0.82.
The figure for U19A C24G C33G C34G G51A is 0.531; for G18U A45G it is 0.758; for G18C C49U it is 0.607.
G18C C49G: the yeast fitness came out at 0.734.
With G18C C60G A65G, the yeast fitness is 0.544.
Turning to U19A C24A C30G C34U G51A G52C C66U, the yeast fitness is no more than 0.5.
On to G18C C24G A70G, for which the yeast fitness was no more than 0.5.
Regarding U19A A36U C61U, the yeast fitness is no more than 0.5.
With G18C C27U C62G G63A C66G A69G, the yeast fitness was no more than 0.5.
For G18A U19A G63A the value was no more than 0.5.
In the case of G18C A45G G50U U53A, the yeast fitness was no more than 0.5.
As to U19A C31U A42C A70G, the yeast fitness was found to be 0.912.
In the case of U19A A36U A45U C49U U64A A70U, the yeast fitness was determined as 0.788.
On to G18C G41A A42C G50C A70G, for which the yeast fitness is no more than 0.5.
For the variant G18A U54A, the yeast fitness is 0.597.
For U19A A42G A65C A69C A70G, the yeast fitness was no more than 0.5.
As to G18C A65C G68A, the yeast fitness is no more than 0.5.
The figure for U19A C33U A36U C66U is no more than 0.5; for U19A C34G A43C A70G it is no more than 0.5.
On to G18C C24A U32C, for which the yeast fitness stood at 0.55.
Regarding U19A A40G C55G A65C, the yeast fitness came to 0.534.
On to G18C A45U G50C C55G U64C, for which the yeast fitness was no more than 0.5.
With U19A C22U U32C C46U, the yeast fitness is no more than 0.5.
As to G18A U28A A42G A45C, the yeast fitness is no more than 0.5.
Consider U19A C34G G52A, for which the yeast fitness is no more than 0.5.
For the variant U19A C22U G56A, the yeast fitness amounted to 0.547.
Consider G18A U26G G48C A65G, for which the yeast fitness is no more than 0.5.
The figure for G18C A21G A70C is 0.572; for U19A A40G G51A it is no more than 0.5; for U19A A20U G51C it is 0.836.
As to U19A C31G, the yeast fitness was 1.02.
As for G18C C29U C49G, the yeast fitness was no more than 0.5.
With U19A C24U C33U C49U, the yeast fitness is no more than 0.5.
In the case of G18C A69C, the yeast fitness was 0.642.
Consider U19A A21G C29G, for which the yeast fitness was found to be 0.543.
For the variant G18C G67U, the yeast fitness came to 0.632.
For the variant G18C G67A, the yeast fitness is 0.728.
For G18C G67C the value was 0.656.
On to G18C G50U U53A, for which the yeast fitness is no more than 0.5.
For G18C C24U A43C C46U G63C C66U the value was no more than 0.5; for G18C G56C C62U, no more than 0.5.
On to G18A U26C A40C U54A, for which the yeast fitness is no more than 0.5.
U19A C33A C34U A36C: the yeast fitness is no more than 0.5.
As to G18C U26C C29G C31G C33U C46A A69C, the yeast fitness was no more than 0.5.
Take G18C C60G: the yeast fitness is no more than 0.5.
For U19A C24G C27G C31G C34G A37C A57G C61G, the yeast fitness stood at 0.576.
As to U19A A36G A42C C66A, the yeast fitness is no more than 0.5.
For the variant U19A C27U C49U C55U, the yeast fitness was determined as 0.525.
Consider U19A A20G C24U A43G G48C, for which the yeast fitness is no more than 0.5.
With G18C A43C C62A, the yeast fitness was no more than 0.5.
Turning to G18C C30G C62G, the yeast fitness was no more than 0.5.
Regarding U19A C24G C33G C34G A57G, the yeast fitness worked out at 0.579.
As to U19A A57U G67C, the yeast fitness amounted to 0.556.
Turning to U19A A45U A69U, the yeast fitness worked out at 0.739.
Regarding G18C C27U A69C, the yeast fitness was found to be 0.502.
The figure for U19A A40U is 1.07; for G18C C22U C61U it is no more than 0.5; for G18C G68A it is 0.619.
For U19A C27U C29U the value was 0.697.
Turning to G18C U53C A57C, the yeast fitness is no more than 0.5.
Take G18C C31U C46U: the yeast fitness is no more than 0.5.
The figure for U19A C27U G44C G48C C66U is no more than 0.5; for U19A A21G C27U C33U G56A it is no more than 0.5; for G18C C29G U47C it is no more than 0.5.
In the case of G18C C30G U32C, the yeast fitness is no more than 0.5.
For G18C C30A the value was 0.642; for G18C C30G, no more than 0.5; for G18C C30U A45C A69U, no more than 0.5.
As for U19A C27G, the yeast fitness came to 0.581.
For U19A C27A, the yeast fitness was 0.775.
The figure for G18C A36U C61A G63C is no more than 0.5; for G18A U19C C22U it is 0.641.
In the case of G18C U19G C27U A43U, the yeast fitness was no more than 0.5.
Consider G18A U26A C27U C49U G58A A65G, for which the yeast fitness was no more than 0.5.
For G18C U19G A45C the value was 0.73.
Regarding U19A A21U C24A U28C, the yeast fitness was no more than 0.5.
On to G18C C22A A45C C46U A65C, for which the yeast fitness is no more than 0.5.
On to U19A A20G C29A A40C G50C, for which the yeast fitness is no more than 0.5.
For the variant G18A U28C G50U, the yeast fitness was no more than 0.5.
On to U19A A21U C24A U28C U53C C60G, for which the yeast fitness was no more than 0.5.
The figure for G18C U35A A45C is 0.671; for G18C A36G C61A it is no more than 0.5.
The figure for G18C C62A is no more than 0.5; for G18C C62U it is 0.611; for U19A A45G A57C it is no more than 0.5.
The figure for G18C A45U G56U U64A A69C is 0.786; for U19A C27U C66U it is 0.786; for G18C A21U C24U U28A it is 0.629.
For the variant U19A C27U G44C G48C, the yeast fitness is no more than 0.5.
With G18C C33A G39C G41C G44C, the yeast fitness was no more than 0.5.
For G18C C29G A45G C66U A69C the value was no more than 0.5.
Turning to G18C A21C C30G C46G, the yeast fitness is no more than 0.5.
Consider G18C C27G C46A G58A U59A, for which the yeast fitness is no more than 0.5.
With G18C G23A, the yeast fitness was no more than 0.5.
In the case of G18C G23C, the yeast fitness was 0.577.
The figure for U19A C24A G48C is no more than 0.5; for G18C U19A U28G A40C it is no more than 0.5; for G18C G48A it is 0.571.
Turning to U19A A42C, the yeast fitness was found to be 0.862.
In the case of U19A A42U, the yeast fitness came to 0.949.
With G18A U19C C22G C24A G39C A45C, the yeast fitness came out at 0.619.
